ChEMBL document CHEMBL1134791, “2- and 3-substituted 1,4-naphthoquinone derivatives as subversive substrates of trypanothione reductase and lipoamide dehydrogenase from Trypanosoma cruzi: synthesis and correlation between redox cycling activities and in vitro cytotoxicity” (J Med Chem, 2001)
Calls of active or inactive are those of the source. The calls are words filed in the database; no cut-off is given here.

Assays:
[1] = molecular target: T1, Dihydrolipoyl dehydrogenase, mitochondrial (Sus scrofa) (UniProt P09623); test: Ratio of cytochrome c reduction and NADH oxidation by pig heart LipDH (lipoamide dehydrogenase) at 50 uM concentration, in cytochrome c assay
T1 sequence (whole entry): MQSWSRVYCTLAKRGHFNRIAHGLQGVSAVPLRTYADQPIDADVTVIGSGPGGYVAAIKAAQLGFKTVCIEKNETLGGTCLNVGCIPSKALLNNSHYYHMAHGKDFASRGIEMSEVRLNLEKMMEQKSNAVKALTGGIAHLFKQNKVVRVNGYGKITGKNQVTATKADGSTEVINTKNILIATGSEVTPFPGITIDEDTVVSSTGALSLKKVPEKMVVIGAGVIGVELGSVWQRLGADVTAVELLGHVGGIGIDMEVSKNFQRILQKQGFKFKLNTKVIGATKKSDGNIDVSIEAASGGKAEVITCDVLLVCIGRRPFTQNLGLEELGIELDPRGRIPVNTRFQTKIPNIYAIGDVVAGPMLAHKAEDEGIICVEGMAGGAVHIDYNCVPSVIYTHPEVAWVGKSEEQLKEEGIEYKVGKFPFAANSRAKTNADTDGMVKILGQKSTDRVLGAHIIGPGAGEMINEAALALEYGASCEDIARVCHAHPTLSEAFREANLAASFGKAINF
Procedure, shortened: (§1)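 T. cruzi or pig heart LipDH in 50 mM potassium phosphate pH 7.0 with 100 µM NADH, 50 µM cytochrome c and 50 µM naphthoquinone at 31 °C. Cytochrome c reduction read at 550 nm; NADH oxidation measured at 340 nm in the same conditions without cytochrome c. One-electron reduction % = cytochrome c rate ÷ (2 × NADH rate). At least duplicate.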

[2] = test system: Leishmania donovani; test: In vitro antiparasitic activity against Leishmania donovani was tested by sigmoidal regression analysis; format: functional
Procedure, shortened: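 Mouse peritoneal macrophages (female CD1, starch-elicited, harvested 24 h) infected with L. donovani amastigotes (strain MHOM/ET/67/L82, hamster spleen) or T. cruzi Y-strain trypomastigotes (5:1, from MDCK overlay). Infected cells exposed to a 3-fold dilution series in quadruplicate for 5 days (L. donovani) or 3 days (T. cruzi). Giemsa-stained slides scored for % macrophages cleared of amastigotes versus untreated cultures. ED50 by sigmoidal regression.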

[3] = test system: Dihydrolipoyl dehydrogenase (Trypanosoma cruzi); test: The second order rate constant of the TcLipDH (Trypanosoma cruzi lipoamide dehydrogenase) catalyzed NADH oxidation.
[4] = molecular target: T1, Dihydrolipoyl dehydrogenase, mitochondrial (Sus scrofa); test: The second order rate constant of the pig heart LipDH (lipoamide dehydrogenase) catalyzed NADH oxidation.
Procedure, shortened: (§2)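 Recombinant T. cruzi LipDH (E. coli, purified) or pig heart LipDH, 0.1–2.5 µg/mL. Buffer was 50 mM potassium phosphate, 1 mM EDTA, pH 7.0, with 100 µM NADH and naphthoquinone at 10 µM–1.2 mM; all assays carried equal DMSO. Run at 31 °C, started with enzyme, NADH decrease followed at 340 nm. Km and Vmax from Lineweaver–Burk plots. At least duplicate.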

[5] = test system: Trypanosoma cruzi; test: Ratio of cytochrome c reduction and NADH oxidation by TcLipDH (Trypanosoma cruzi lipoamide dehydrogenase) at 50 uM concentration, in cytochrome c assay; procedure, shortened: as §1
[6] = test system: Trypanosoma brucei; test: In vitro antiparasitic activity against Trypanosoma brucei was tested by sigmoidal regression analysis at 30 uM; IA is inactive; format: functional, organism-based
Procedure, shortened: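 T. b. brucei S427 bloodstream trypomastigotes at 2 × 10⁵/mL in HMI-18 medium, in triplicate, with a 3-fold dilution series starting at 30 µM. Incubated 3 days at 37 °C in 5% CO₂. Pentamidine served as positive control. Viability read by tetrazolium colorimetric assay on day 3. ED50 by sigmoidal regression.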

[7] = molecular target: T1, Dihydrolipoyl dehydrogenase, mitochondrial (Sus scrofa); test: Second order rate constant of the pig heart LipDH (lipoamide dehydrogenase) catalyzed NADH oxidation.; procedure, shortened: as §2
[8] = molecular target: Trypanothione reductase (Trypanosoma cruzi) (UniProt P28593); test: The second order rate constant of the TcTR (Trypanosoma cruzi trypanothione reductase) catalyzed […].
Sequence of Trypanothione reductase (Trypanosoma cruzi) (P28593 whole entry, looked up): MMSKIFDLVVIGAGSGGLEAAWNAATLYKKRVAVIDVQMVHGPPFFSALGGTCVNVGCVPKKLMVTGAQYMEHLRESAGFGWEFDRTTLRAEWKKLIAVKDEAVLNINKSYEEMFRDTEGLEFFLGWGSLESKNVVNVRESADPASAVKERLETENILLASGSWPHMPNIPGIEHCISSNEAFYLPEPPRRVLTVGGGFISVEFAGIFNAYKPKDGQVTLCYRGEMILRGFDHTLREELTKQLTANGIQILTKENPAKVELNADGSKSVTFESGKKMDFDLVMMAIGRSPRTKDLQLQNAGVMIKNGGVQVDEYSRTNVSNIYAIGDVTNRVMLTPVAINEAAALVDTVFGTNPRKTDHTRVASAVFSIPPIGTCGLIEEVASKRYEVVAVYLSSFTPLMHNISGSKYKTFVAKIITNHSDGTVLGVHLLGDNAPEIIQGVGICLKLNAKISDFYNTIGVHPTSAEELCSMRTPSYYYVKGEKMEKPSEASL
Procedure, shortened: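 Recombinant TcTR (0.6 U) in 20 mM Hepes, 1 mM EDTA, 0.15 M KCl, pH 7.25 at 22 °C, with 200 µM NADPH and naphthoquinone at five concentrations (0–100 µM) in 1% DMSO. NADPH oxidation at 340 nm; intrinsic oxidase rate not subtracted. Km and Vmax from nonlinear Michaelis–Menten fit; kcat and kcat/Km calculated.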

[9] = test system: Trypanosoma cruzi; test: The Michaelis-Menten constant for NADH oxidation by TcLipDH (Trypanosoma cruzi lipoamide dehydrogenase)
[10] = test system: Trypanosoma cruzi; test: Vmax is the maximum velocity of the TcLipDH (Trypanosoma cruzi lipoamide dehydrogenase) catalyzed NADH oxidation
Procedure, shortened: (§3)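 Recombinant TcLipDH expressed in E. coli, 0.1–2.5 µg/mL. 50 mM potassium phosphate, 1 mM EDTA, pH 7.0, 31 °C, with 100 µM NADH and naphthoquinone varied from 10 µM to 1.2 mM. DMSO was constant in all assays. NADH decrease followed at 340 nm. Km, Vmax and kcat came from Lineweaver-Burk plots, with kcat/Km derived. At least duplicate.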

[11] = test system: Trypanosoma cruzi; test: The second oder rate constant of the TcLipDH (Trypanosoma cruzi lipoamide dehydrogenase) catalyzed NADH oxidation.; procedure, shortened: as §2
[12] = test system: Trypanosoma brucei; test: In vitro antiparasitic activity against Trypanosoma brucei was tested by sigmoidal regression analysis
[13] = molecular target: Trypanothione reductase (Trypanosoma cruzi) (UniProt P28593); test: Rate of NADPH oxidation by TcTR in presence of 100 uM NQ was determined in comparison to intrinsic oxidase activity
Procedure, shortened: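 Quinone reductase activity of recombinant TcTR measured as NADPH oxidation at 340 nm. Buffer was 20 mM Hepes, 1 mM EDTA, 0.15 M KCl, pH 7.25, with 250 µM NADPH at 25 °C. Rate with naphthoquinone (100 µM for line 8, 25 µM for line 9) divided by intrinsic oxidase rate of enzyme plus NADPH alone. Mean of at least two measurements.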

[14] = test system: Trypanosoma cruzi
[15] = molecular target: T1, Dihydrolipoyl dehydrogenase, mitochondrial (Sus scrofa); test: Ratio of cytochrome c reduction and NADH oxidation by pig heart LipDH (pig heart lipoamide dehydrogenase) at 50 uM concentration, cytochrome c assay; procedure, shortened: as §1
[16] = test system: Trypanosoma cruzi; test: The second order rate constant of the TcLipDH (Trypanosoma cruzi lipoamide dehydrogenase) catalyzed NADH oxidation.; procedure, shortened: as §3

CC1=C(CCC(=O)O)C(=O)c2c(O)cccc2C1=O
Reduction [1]: 1.6%
ED50 [2]: 72 µM
k cat/Km [3]: 10.2 10e4 M-1 s-1
k cat/Km [4]: 2.4 10e4 M-1 s-1
Reduction [5]: 6.6%

CC1=CC(=O)c2ccccc2C1=O
IA [6]: inactive
Reduction [1]: 8.1%
k cat/Km [7]: 13 10e4 M-1 s-1
k cat/Km [8]: 1 10e4 M-1 s-1
Km [9]: 170 µM
Reduction [5]: 12.7%

CC1=C(CCCNC(=O)OC(C)(C)C)C(=O)c2c(O)cccc2C1=O
ED50 [2]: 10 µM
Vmax [10]: 8.24 µM/min/mg
k cat/Km [11]: 23 10e4 M-1 s-1
k cat/Km [4]: 3.5 10e4 M-1 s-1
Km [9]: 30 µM

CC1=C(CCC(=O)NCCCN2CCN(C)CC2)C(=O)c2c(O)cccc2C1=O
Reduction [1]: 0.6%
k cat/Km [4]: 6.1 10e4 M-1 s-1
Reduction [5]: 1.9%

CC1=C(NCCCN2CCN(CCCN)CC2)C(=O)c2ccccc2C1=O
ED50 [12]: > 12.5 µM

CC1=C(CCC(=O)NCCCN2CCN(C)CC2)C(=O)c2ccccc2C1=O
Reduction [1]: 0.8%
ED50 [2]: > 30 µM
k cat/Km [3]: 3 10e4 M-1 s-1
k cat/Km [4]: 2.6 10e4 M-1 s-1
Reduction [5]: 1.6%
x fold [13]: 7

CC1=C(CCC(=O)NCCCN2CCN(CCCNC(=O)CCC3=C(C)C(=O)c4ccccc4C3=O)CC2)C(=O)c2ccccc2C1=O
ED50 [2]: > 46 µM
k cat/Km [8]: 4.4 10e4 M-1 s-1
x fold [14]: 1000 µM

CC1=C(CCCNC(=O)OC(C)(C)C)C(=O)c2ccccc2C1=O
ED50 [2]: 29.4 µM
k cat/Km [3]: 8.4 10e4 M-1 s-1
k cat/Km [4]: 3.4 10e4 M-1 s-1

CC1=C(CCC(=O)O)C(=O)c2ccccc2C1=O
Reduction [15]: 0.5%
ED50 [2]: > 30 µM
k cat/Km [7]: 3.2 10e4 M-1 s-1
k cat/Km [3]: 6.6 10e4 M-1 s-1
Reduction [5]: 3%

CC1=CC(=O)c2c(O)cccc2C1=O
k cat/Km [16]: 48 10e4 M-1 s-1
Reduction [1]: 15.4%
Vmax [10]: 22.9 µM/min/mg
k cat/Km [4]: 29 10e4 M-1 s-1
Km [9]: 40 µM
Reduction [5]: 26.1%
